ChEMBL document CHEMBL1124866, “Synthesis and activity of NAcSerAspLysPro analogues on cellular interactions between T-cell and erythrocytes in rosette formation” (1990)
The source made the active and inactive calls. The calls are words filed in the database; no cut-off is given here. Peptide text beside a SMILES is read from it.

Tests used:
[1] = tested on: Jurkat; experiment: Activity on rosetting of jurkat T-cells with SRBC at the concentration of 10e-5 M; assay type: functional, Homo sapiens
[2] = tested on: Jurkat; experiment: Activity on rosetting of jurkat T-cells with SRBC at the concentration of 0 M; assay type: functional, Homo sapiens
[3] = tested on: Jurkat; experiment: Activity on rosetting of jurkat T-cells with SRBC at the concentration of 10e-5 M; Not significant; assay type: functional, cell-based; conditions: Homo sapiens
[4] = tested on: Jurkat; experiment: Activity on rosetting of jurkat T-cells with SRBC at the concentration of 10e-4 M; Not significant; assay type: functional, cell-based; conditions: Homo sapiens
[5] = tested on: Jurkat; experiment: (§1) Activity on rosetting of jurkat T-cells with SRBC at the concentration of 10e-4 M; assay type: functional, Homo sapiens
[6] = tested on: Jurkat; experiment: Activity on rosetting of jurkat T-cells with SRBC at the concentration of 10e-11 M; Not significant; assay type: functional, cell-based; conditions: Homo sapiens, at 10 pM
Outline: (§2)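 Jurkat T lymphoma cells kept in RPMI 1640 with 10% heat-inactivated FCS, washed three times before use; SRBC washed three times. Jurkat cells (2 × 10^6 cells/mL, 2.10⁵ cells) preincubated with peptide in RPMI for 10 min at 4 °C. SRBC (2 × 10^8 cells/mL) added, centrifuged 5 min at 200g, held overnight at 4 °C. Rosettes (three erythrocytes per lymphocyte) counted blind by hemocytometer; three experiments in quadruplicate; % inhibition.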

[7] = tested on: Jurkat; experiment: Activity on rosetting of jurkat T-cells with SRBC at the concentration of 10e-8 M; assay type: functional, Homo sapiens
[8] = tested on: Jurkat; experiment: Activity on rosetting of jurkat T-cells with SRBC at the concentration of 10e-3 M; Not significant; assay type: functional, cell-based; conditions: Homo sapiens
[9] = tested on: Jurkat; experiment: Activity on rosetting of jurkat T-cells with SRBC at the concentration of 10e-7 M; assay type: functional, Homo sapiens
[10] = tested on: Jurkat; experiment: Activity on rosetting of jurkat T-cells with SRBC at the concentration of 10e-7 M; Not significant; assay type: functional, cell-based; conditions: Homo sapiens, at 0.1 µM; outline: as §2
[11] = tested on: Jurkat; experiment: Activity on rosetting of jurkat T-cells with SRBC at the concentration of 10e-8 M; Not significant; assay type: functional, cell-based; conditions: Homo sapiens, at 0.01 µM; outline: as §2
[12] = tested on: Jurkat; experiment: Activity on rosetting of jurkat T-cells with SRBC at the concentration of 10e-10 M; Not significant; assay type: functional, cell-based; conditions: Homo sapiens, at 0.0001 µM; outline: as §2
[13] = tested on: Jurkat; experiment: Activity on rosetting of jurkat T-cells with SRBC at the concentration of 10e-9 M; assay type: functional, Homo sapiens
[14] = tested on: Jurkat; experiment: Activity on rosetting of jurkat T-cells with SRBC at the concentration of 10e-6 M; Not significant; assay type: functional, cell-based; conditions: Homo sapiens
[15] = tested on: Jurkat; experiment: Activity on rosetting of jurkat T-cells with SRBC at the concentration of 10e-11 M; assay type: functional, Homo sapiens
[16] = tested on: Jurkat; experiment: Activity on rosetting of jurkat T-cells with SRBC at the concentration of 10e-9 M; Not significant; assay type: functional, cell-based; conditions: Homo sapiens, at 0.001 µM; outline: as §2
[17] = tested on: Jurkat; experiment: Activity on rosetting of jurkat T-cells with SRBC at the concentration of 10e-6 M; assay type: functional, Homo sapiens
[18] = tested on: Jurkat; experiment: Activity on rosetting of jurkat T-cells with SRBC at the concentration of 10e-3 M; assay type: functional, Homo sapiens
[19] = tested on: Jurkat; experiment: Activity on rosetting of jurkat T-cells with SRBC at the concentration of 10e-10 M; assay type: functional, Homo sapiens
[20] = tested on: Jurkat; experiment: as §1; assay type: functional; conditions: Homo sapiens

## NCCCC[C@H](NC(=O)[C@@H](N)CC(=O)O)C(=O)N1CCC[C@H]1C(=O)O (H-Asp-Lys-Pro-OH)
[1]
  No. of rosettes/100 Jurkat T cells: 57
[2]
  No. of rosettes/100 Jurkat T cells: 54
[3]
  inhibition: inactive
[4]
  inhibition: inactive
[5]
  No. of rosettes/100 Jurkat T cells: 55

## CC(=O)N[C@@H](CO)C(=O)N[C@H](CC(=O)O)C(=O)N[C@@H](CCCCN)C(=O)N1CCC[C@H]1C(=O)O
[6]
  inhibition: inactive
[7]
  No. of rosettes/100 Jurkat T cells: 47
[8]
  inhibition: inactive
[1]
  No. of rosettes/100 Jurkat T cells: 49
[9]
  No. of rosettes/100 Jurkat T cells: 47
[10]
  inhibition: inactive
[11]
  inhibition: inactive
[12]
  inhibition: inactive
[2]
  No. of rosettes/100 Jurkat T cells: 51
[13]
  No. of rosettes/100 Jurkat T cells: 51
[14]
  inhibition: inactive
[15]
  No. of rosettes/100 Jurkat T cells: 57
[3]
  inhibition: inactive
[4]
  inhibition: inactive
[16]
  inhibition: inactive
[17]
  No. of rosettes/100 Jurkat T cells: 42
[18]
  No. of rosettes/100 Jurkat T cells: 48
[19]
  No. of rosettes/100 Jurkat T cells: 43
[5]
  No. of rosettes/100 Jurkat T cells: 48

## CC(=O)N[C@@H](CO)C(=O)N[C@@H](CC(=O)O)C(=O)N[C@@H](CCCCN)C(=O)N1CCC[C@H]1C(=O)O (stereo in doubt; form 1)
[6]
  inhibition: inactive
[12]
  inhibition: inactive

## CC(=O)N[C@@H](CO)C(=O)N[C@@H](CC(=O)O)C(=O)N[C@@H](CCCCN)C(=O)N1CCC[C@H]1C(=O)O (stereo in doubt; form 2)
[10]
  inhibition: inactive
[11]
  inhibition: inactive
[12]
  inhibition: inactive
[14]
  inhibition: inactive
[3]
  inhibition: inactive
[4]
  inhibition: inactive

## N[C@@H](CO)C(=O)N[C@@H](CC(=O)O)C(=O)O (H-Ser-Asp-OH)
[7]
  No. of rosettes/100 Jurkat T cells: 55
[1]
  No. of rosettes/100 Jurkat T cells: 55
[9]
  No. of rosettes/100 Jurkat T cells: 58
[10]
  inhibition: inactive
[11]
  inhibition: inactive
[2]
  No. of rosettes/100 Jurkat T cells: 51
[13]
  No. of rosettes/100 Jurkat T cells: 64
[14]
  inhibition: inactive
[3]
  inhibition: inactive
[20]
  inhibition at 100 µM: 31%
[16]
  inhibition: inactive
[17]
  No. of rosettes/100 Jurkat T cells: 55
[5]
  No. of rosettes/100 Jurkat T cells: 46

## CC(=O)N[C@@H](C)C(=O)N[C@@H](CC(=O)O)C(=O)N[C@@H](CCCCN)C(=O)N1CCC[C@H]1C(=O)O (Ac-ADKP-OH)
[6]
  inhibition: inactive
[7]
  No. of rosettes/100 Jurkat T cells: 63
[1]
  No. of rosettes/100 Jurkat T cells: 57
[9]
  No. of rosettes/100 Jurkat T cells: 59
[10]
  inhibition: inactive
[11]
  inhibition: inactive
[12]
  inhibition: inactive
[2]
  No. of rosettes/100 Jurkat T cells: 60
[13]
  No. of rosettes/100 Jurkat T cells: 64
[14]
  inhibition: inactive
[15]
  No. of rosettes/100 Jurkat T cells: 56
[3]
  inhibition: inactive
[4]
  inhibition: inactive
[16]
  inhibition: inactive
[17]
  No. of rosettes/100 Jurkat T cells: 59
[19]
  No. of rosettes/100 Jurkat T cells: 56
[5]
  No. of rosettes/100 Jurkat T cells: 54

## NCCCC[C@H](NC(=O)[C@@H](N)CC(=O)O)C(=O)O (H-Asp-Lys-OH)
[7]
  No. of rosettes/100 Jurkat T cells: 58
[1]
  No. of rosettes/100 Jurkat T cells: 56
[11]
  inhibition: inactive
[2]
  No. of rosettes/100 Jurkat T cells: 56
[3]
  inhibition: inactive
[4]
  inhibition: inactive
[5]
  No. of rosettes/100 Jurkat T cells: 53
